Measured values from different studies.
Each line is one published result; the experiments were not run side by side.

`Cc1ccnc2c1NC(=O)c1cccnc1N2C1CC1` has a CC50 of 0.82 µg/mL (MT4; cell growth or viability, MTT; 5 days).
For `CC(=O)Nc1nnc(N2CCN([C@@H](C)c3ccc4c(c3)OCO4)CC2)s1`, the fraction unbound was 0.125 (dog, plasma; 1 µM).
`N=C(N)c1ccc(OCc2ccc(COc3ccc(C(=N)N)cc3)cc2)cc1` has a haemolysis of 0.4% (haemolysis; sheep; 200 µg/mL, 20 h).
The CC50 of `Nc1ncnc2c1ncn2[C@@H]1C=C[C@@]2(CO)C[C@@H]12` is reported as over 100 µg/mL (MT4; cell growth or viability, MTT; 5 days).
The Km of `CON=C(N)c1ccc(-c2ccc(-c3ccc(C(N)=NOC)cc3)o2)cc1` is reported as 0.9 µM (Cytochrome P450 2J2 (CYP2J2, Homo sapiens, UniProt P51589); enzyme activity, substrate).
`O=c1ccn([C@@H]2C=C[C@@]3(CO)C[C@@H]23)c(=O)[nH]1` gave a CC50 of over 100 µg/mL (MT4; cell growth or viability, MTT; 5 days).
`N=C(N)c1ccc(OCCSCCOc2ccc(C(=N)N)cc2)cc1` gave a haemolysis of 0% (haemolysis; sheep; 200 µg/mL, 20 h).
`C[C@H](Cn1cnc2c(N)ncnc21)OCP(=O)(O)O` gave a CC50 of 6.73 µg/mL (MT4; cell growth or viability, MTT; 5 days).
With `COc1cc(/C=C/C(=O)OCCCc2ccc(O[C@H](COC(=O)/C=C/c3ccc(O)c(OC)c3)[C@@H](OC)c3ccc(O)c(OC)c3)c(OC)c2)ccc1O` the CC50 was over 10 µM (MT4; cell growth or viability; 72 h).
With `Cc1ccc2c(c1)nc(/C=C/c1cccc3cccnc13)n2-c1ccccc1` the compound remaining was 17.8% (metabolic stability; rat, liver microsomes; 1.5 µM, 45 min).
The IC50 of `COc1cccc2c1C(=O)c1c(O)c3c(c(O)c1C2=O)C[C@@](O)(C(=O)CO)C[C@@H]3O[C@H]1C[C@H](N)[C@H](O)[C@H](C)O1` is reported as 0.1 µM (BJ; cell growth or viability).
For `N=C(N)c1ccccc1OCc1cccc(COc2ccccc2C(=N)N)c1`, the haemolysis was 0% (haemolysis; sheep; 200 µg/mL, 1 h).
`C=C(CCO)Cn1cnc2c(=O)[nH]c(N)nc21` has a CC50 of over 100 µM (MT4; cell growth or viability, MTT; 7 days).
`N=C(N)c1ccc(OCCCCCCCOc2ccc(C(=N)N)cc2)cc1` gave a haemolysis of 9.2% (haemolysis; sheep; 200 µg/mL, 20 h).
For `Cc1ncsc1-c1ccc(CNC(=O)[C@@H]2C[C@@H](O)CN2C(=O)[C@@H](NC(=O)CCCCCCCCCCNC(=O)O[C@H]2C[C@@H](C)C=C3C=C[C@H](C)[C@H](CC[C@@H]4C[C@@H](O)CC(=O)O4)[C@H]32)C(C)(C)C)cc1`, the compound remaining was 41.2% (metabolic stability; mouse, liver microsomes; 1 µM, 5 min, pH 7.4).
